Eleven compounds from ChEMBL document CHEMBL1154477, “1,2,3-Triazol-carboxanilides and 1,2,3-triazol-(N-benzyl)-carboxamides as BK-potassium channel activators. XII” (Eur J Med Chem, 2008) can be followed below.

Format in all cases: tissue-based
Assay [1] addresses Calcium-activated potassium channel subunit alpha-1 (Rattus norvegicus) (UniProt Q62976). The experiment in a line: (§1) Activation of BK channel in Wistar rat thoracic aorta assessed as relaxation of KCl-induced contraction. Put shortly:
(§2)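 Endothelium-denuded aortic rings in Tyrode at 37 °C, gassed 95% O2/5% CO2. Denudation was confirmed by under 10% acetylcholine relaxation of KCl 20 mM tone. Rings were precontracted with KCl 20 mM, then given cumulative 3-fold increasing concentrations from 10 nM (DMSO stock, diluted in Tyrode). Efficacy was maximal relaxation as % of KCl tone; pIC50 was derived only when efficacy was ≥55%. 5-10 experiments.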

For assay [2], the target named is Calcium-activated potassium channel subunit alpha-1 (Rattus norvegicus, UniProt Q62976). The description is as §1. In outline:
as §2

Assay [3] has as its target Calcium-activated potassium channel subunit alpha-1 (Rattus norvegicus) (UniProt Q62976). The experiment in a line: Activation of BK channel in Wistar rat thoracic aorta assessed as relaxation of KCl-induced contraction in presence of potassium channel blocker TEAC. In outline: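 Endothelium-denuded aortic rings in gassed Tyrode at 37 °C, incubated with tetraethylammonium chloride 10 mM for 20 min before KCl 20 mM precontraction. Cumulative 3-fold increasing concentrations from 10 nM were added at the plateau. Relaxation was expressed as % of KCl tone, with pIC50 as the negative log molar concentration halving the tone. 5-10 experiments.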

Chain of Calcium-activated potassium channel subunit alpha-1 (Q62976 whole entry): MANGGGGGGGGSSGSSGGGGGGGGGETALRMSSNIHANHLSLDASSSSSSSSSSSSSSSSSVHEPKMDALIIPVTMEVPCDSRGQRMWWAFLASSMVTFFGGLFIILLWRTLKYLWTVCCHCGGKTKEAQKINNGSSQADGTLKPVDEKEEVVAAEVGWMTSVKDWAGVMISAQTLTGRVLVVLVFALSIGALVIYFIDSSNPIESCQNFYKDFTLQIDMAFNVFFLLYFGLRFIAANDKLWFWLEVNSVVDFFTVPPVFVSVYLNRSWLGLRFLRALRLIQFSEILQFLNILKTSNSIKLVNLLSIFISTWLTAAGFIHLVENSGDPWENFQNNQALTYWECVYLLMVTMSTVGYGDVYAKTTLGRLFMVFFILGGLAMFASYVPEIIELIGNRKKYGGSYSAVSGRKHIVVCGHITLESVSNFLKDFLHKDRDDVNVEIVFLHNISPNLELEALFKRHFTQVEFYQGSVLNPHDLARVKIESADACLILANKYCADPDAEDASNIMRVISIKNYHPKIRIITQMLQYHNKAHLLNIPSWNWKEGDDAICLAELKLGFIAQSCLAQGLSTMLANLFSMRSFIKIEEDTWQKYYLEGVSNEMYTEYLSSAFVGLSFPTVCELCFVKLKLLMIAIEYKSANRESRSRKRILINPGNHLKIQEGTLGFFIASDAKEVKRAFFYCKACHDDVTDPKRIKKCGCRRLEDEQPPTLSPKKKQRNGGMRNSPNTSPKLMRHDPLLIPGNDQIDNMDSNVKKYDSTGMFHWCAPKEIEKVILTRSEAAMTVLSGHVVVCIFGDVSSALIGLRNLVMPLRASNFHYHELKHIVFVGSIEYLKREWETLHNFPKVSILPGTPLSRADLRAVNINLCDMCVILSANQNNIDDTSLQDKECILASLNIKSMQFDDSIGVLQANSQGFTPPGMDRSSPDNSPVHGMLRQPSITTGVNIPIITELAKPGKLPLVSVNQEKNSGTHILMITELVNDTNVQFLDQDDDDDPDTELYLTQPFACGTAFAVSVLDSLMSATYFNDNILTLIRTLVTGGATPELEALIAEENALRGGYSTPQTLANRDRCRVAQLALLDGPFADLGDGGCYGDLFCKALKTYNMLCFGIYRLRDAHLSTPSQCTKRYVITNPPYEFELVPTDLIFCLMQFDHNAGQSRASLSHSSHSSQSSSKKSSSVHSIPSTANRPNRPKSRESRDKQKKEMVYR
Chain of Calcium-activated potassium channel subunit alpha-1 (Rattus norvegicus) (Q62976 whole entry): as above

As usually defined, the Emax is the maximal effect, on the per cent scale that the assay sets. In the case of `Cc1c(C(=O)Nc2ccccc2O)nnn1Cc1ccccc1Cl`, the Emax in assay [1] came to 52%. As to `Cc1c(C(=O)Nc2ccc(Cl)cc2)nnn1Cc1ccccc1O`, in assay [1], the maximal response (Emax) is 53%.

The IC50 is the midpoint of a concentration-inhibition curve. As to `Cc1c(C(=O)Nc2ccccc2O)nnn1Cc1ccccc1O`, in assay [1], the Emax turned out to be 81%. Also, in assay [2], the IC50 was 20.4 µM.

Turning to `Cc1c(C(=O)NCc2ccccc2O)nnn1Cc1ccccc1F`, the maximal effect (Emax) in assay [1] amounted to 24%. In the case of `Cc1c(C(=O)NCc2ccccc2)nnn1Cc1ccccc1O`, in assay [1], the maximum response (Emax) was 48%. Take `Cc1c(C(=O)Nc2ccccc2)nnn1Cc1ccccc1O`: the maximum response (Emax) in assay [1] was determined as 89%; in assay [3] it was 37%. For the same compound, in assay [2], the half-inhibitory concentration (IC50) is 17.8 µM. `Cc1c(C(=O)NCc2ccccc2O)nnn1Cc1ccccc1Cl`: the Emax in assay [1] is 49%. `O=c1[nH]c2cc(C(F)(F)F)ccc2n1-c1cc(C(F)(F)F)ccc1O`: the maximal effect (Emax) in assay [1] worked out at 94%. Moreover, the IC50 in assay [2] was 5.13 µM. Taken in the same sequence, the figures for `Cc1c(C(=O)NCc2ccccc2O)nnn1Cc1ccccc1O` were 76% and 21.9 µM.

For the compound `Cc1c(C(=O)NCc2ccccc2Cl)nnn1Cc1ccccc1O`, the Emax in assay [1] is 51%. Same read-out and setting: next, `Cc1c(C(=O)Nc2ccccc2O)nnn1Cc1ccccc1F`: 35%.
